Experiment [1] deals with PC-3. Kind of experiment: Ability to stimulate PC3 cell proliferation by BrdU incorporation using colorimetric ELISA at 50 uM. In kind it is functional, Homo sapiens. In outline: (§1)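 PC-3 cells (DMEM, 10% FBS, 2 mM L-glutamine) seeded at 7 × 10⁴/well, settled 24 h at 37 °C, 5% CO₂. NE added (0, 0.1, 1, 10, 50 μM) for 16 h. BrdU present during the last 4 h; incorporation read by colorimetric BrdU cell-proliferation ELISA. Expressed as % growth vs untreated. Mean ± SD of three separate experiments.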
On the technique in general: Incorporation of labelled thymidine or its analogues reports DNA synthesis.

Experiment [2] concerns PC-3. Kind of experiment: Ability to stimulate PC3 cell proliferation by BrdU incorporation using colorimetric ELISA at 10 uM. It counts as functional, Homo sapiens. The essentials:
as §1

The target of experiment [3] is T1, Alpha-1D adrenergic receptor (Rattus norvegicus) (UniProt P23944).
T1 sequence (whole entry): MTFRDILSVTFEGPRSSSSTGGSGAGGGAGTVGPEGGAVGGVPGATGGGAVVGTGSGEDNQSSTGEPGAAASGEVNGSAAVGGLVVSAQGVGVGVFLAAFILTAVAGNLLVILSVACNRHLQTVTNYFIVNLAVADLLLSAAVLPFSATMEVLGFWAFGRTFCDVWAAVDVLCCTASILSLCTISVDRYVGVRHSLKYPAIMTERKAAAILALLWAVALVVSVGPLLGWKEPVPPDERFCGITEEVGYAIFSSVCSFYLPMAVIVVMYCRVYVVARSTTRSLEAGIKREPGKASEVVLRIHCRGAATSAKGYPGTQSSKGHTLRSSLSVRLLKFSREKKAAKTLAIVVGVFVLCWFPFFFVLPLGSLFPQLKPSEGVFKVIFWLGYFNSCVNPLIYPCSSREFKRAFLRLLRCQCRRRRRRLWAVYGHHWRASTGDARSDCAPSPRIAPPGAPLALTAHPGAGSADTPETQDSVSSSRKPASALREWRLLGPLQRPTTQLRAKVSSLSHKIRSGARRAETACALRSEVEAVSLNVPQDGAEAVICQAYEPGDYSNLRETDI
Description: ADRA1D blocking activity assessed by antagonism of (-)-NE induced contractions on isolated rat thoracic aorta. It counts as functional, tissue-based. In outline: (§2)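 Isolated rat tissue: each antagonist concentration tested four times over 0.01–1 μM; pK_B calculated by van Rossum method from shifts of (-)-noradrenaline contraction curves (vas deferens, α1A; thoracic aorta, α1D) or (-)-phenylephrine contraction curves (spleen, α1B).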

The target of experiment [4] is T2, Alpha-1A adrenergic receptor (Rattus norvegicus) (UniProt P43140).
T2 sequence (whole entry): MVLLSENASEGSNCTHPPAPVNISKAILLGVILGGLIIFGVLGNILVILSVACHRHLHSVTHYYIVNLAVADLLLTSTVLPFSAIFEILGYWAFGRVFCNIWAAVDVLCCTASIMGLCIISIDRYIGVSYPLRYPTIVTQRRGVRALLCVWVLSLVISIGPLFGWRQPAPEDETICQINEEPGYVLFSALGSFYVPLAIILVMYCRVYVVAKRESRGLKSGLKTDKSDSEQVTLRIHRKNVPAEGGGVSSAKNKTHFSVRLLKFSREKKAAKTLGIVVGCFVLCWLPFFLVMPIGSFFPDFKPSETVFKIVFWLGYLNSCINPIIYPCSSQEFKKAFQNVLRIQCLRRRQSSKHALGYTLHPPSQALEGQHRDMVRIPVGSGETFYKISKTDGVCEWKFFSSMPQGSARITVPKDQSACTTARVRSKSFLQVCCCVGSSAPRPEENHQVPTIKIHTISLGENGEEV
Description: ADRA1A blocking activity assessed by antagonism of (-)-NE induced contractions on isolated rat prostatic vas deferens. In kind it is functional, tissue-based. The essentials: as §2

For experiment [5], the target named is T3, Alpha-1B adrenergic receptor (Rattus norvegicus) (UniProt P15823).
T3 sequence (whole entry): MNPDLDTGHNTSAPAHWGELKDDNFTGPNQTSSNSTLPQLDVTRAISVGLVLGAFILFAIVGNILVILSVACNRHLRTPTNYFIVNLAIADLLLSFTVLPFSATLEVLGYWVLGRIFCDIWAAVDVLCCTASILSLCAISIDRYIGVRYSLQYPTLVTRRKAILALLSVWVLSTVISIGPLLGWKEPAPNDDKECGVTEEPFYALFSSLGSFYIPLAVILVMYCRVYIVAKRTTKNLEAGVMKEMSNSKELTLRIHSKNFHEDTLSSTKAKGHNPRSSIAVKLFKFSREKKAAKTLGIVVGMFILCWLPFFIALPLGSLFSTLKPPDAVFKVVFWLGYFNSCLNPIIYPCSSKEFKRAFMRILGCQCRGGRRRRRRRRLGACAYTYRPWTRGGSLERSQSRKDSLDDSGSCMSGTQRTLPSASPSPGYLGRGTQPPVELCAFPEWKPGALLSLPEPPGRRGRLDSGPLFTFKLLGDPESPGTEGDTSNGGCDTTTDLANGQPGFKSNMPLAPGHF
Description: ADRA1B blocking activity assessed by antagonism of (-)-phenylephrine induced contractions on isolated rat spleen. It counts as functional, tissue-based. In outline: as §2

The test system of experiment [6] is PC-3. Description: Cytotoxic activity on human PC3 prostate cancer cells by SRB assay. In kind it is functional. The following applies: Homo sapiens, PC-3. In outline: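 NCI-protocol SRB assay on PC-3 cells grown in DMEM/10% FBS/2 mM glutamine. Seeded 24 h, then compounds in medium for 48 h at 37 °C, 5% CO2, in quadruplicate. A time-zero plate was read. Cells TCA-fixed, stained with 0.4% SRB, absorbance at 520 nm. GI50, TGI and LC50 interpolated from % growth versus log concentration.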
(Sulforhodamine B stains cellular protein and so reports cell mass.)

Experiment [7] concerns PC-3. Description: Inhibition of NE-induced increase of PC3 cell proliferation using ELISA BrdU. It counts as functional, cell-based. Particulars: Homo sapiens. In outline:
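PC-3 cells (7×10^4/well) plated 24 h, then given noradrenaline (0–50 μM) alone or with antagonist (1 μM, or 0.5 μM for one compound) for 16 h. BrdU added for the last 4 h and read by colorimetric ELISA as % growth; mean ± SD of three experiments.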

Each structure is given as a SMILES string. Active and inactive are the calls of the source. The rule behind the calls is not given here.

The text below walks through data of ChEMBL document CHEMBL1141864, “Structure-activity relationships in 1,4-benzodioxan-related compounds. 8.(1) {2-[2-(4-chlorobenzyloxy)phenoxy]ethyl}-[2-(2,6-dimethoxyphenoxy)ethyl]amine (clopenphendioxan) as a tool to highlight the involvement of alpha1D- and alpha1B-adrenoreceptor subtypes in the regulation of human PC-3 …” (J Med Chem, 2005).

`NC[C@H](O)c1ccc(O)c(O)c1` [NOREPINEPHRINE]: the Activity was determined as 65% in the experiment on PC-3 [1] and 33% in the experiment on PC-3 [2].
A word on the pKb: it is the negative decadic logarithm of the Kb, by convention in mol/L. Read a high pKb as a small Kb. The term GI50 denotes the concentration at which growth is held to half of that of the control. Low values mean greater sensitivity of the cells, high ones lower sensitivity of the cells. A word on the TGI: it is the concentration giving total growth inhibition. Low readings indicate greater sensitivity of the cells, high ones lower sensitivity of the cells. Consider `COc1cccc(OC)c1OCCNCCOc1ccccc1OCc1ccc(OC(C)C)cc1`, for which the pKb came out at 9.14 in experiment [3], 8.17 in experiment [4] and 8.62 in experiment [5]. Moreover, the GI50 in the experiment on PC-3 [6] amounted to 2 µM. This compound also gave an LC50 (50% lethal concentration) in the experiment on PC-3 [6] of 63.1 µM. For the same compound, the TGI in the experiment with PC-3 [6] turned out to be 17.8 µM.
Consider `COc1cc2nc(N3CCN(C(=O)C4COc5ccccc5O4)CC3)nc(N)c2cc1OC` (centres undefined) [DOXAZOSIN], for which the pKb in experiment [3] turned out to be 8.97; in experiment [4], 8.69; in experiment [5], 9.51. Further, the result with PC-3 [7] was inactive. In the experiment with PC-3 [6], the TGI worked out at 49 µM.
`CCOc1ccc(COc2ccccc2OCCNCCOc2c(OC)cccc2OC)cc1` registered a pKb in experiment [3] of 9.11. The compound also yielded a pKb in experiment [4] of 8.5. The pKb in experiment [5] came to 8.23. In the experiment with PC-3 [6], this compound returned a GI50 of 5.2 µM, an LC50 (50% lethal concentration) of 51.3 µM and a TGI of 18.2 µM.
